Source: PubChem (Johns Hopkins Ion Channel Center)
Kir21 inh = Kir2.1 (mouse) channel inhibition; AID 1672; P35561; hit rate 0.85% among 310,000; B-score at 10 µM; HEK293-Kir2.1, FluxOR thallium flux fluorescence; hits give low values;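 active = fluorescence ratio B-score at or below minus 3 SD of library scores, with starting-brightness B-score within 2 SD, cut at about -4.2 in these data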;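 also: channel flux triggered by added potassium and thallium sulfate stimulus; B-score of peak minus minimum fluorescence over baseline after thallium stimulus; more negative B-score means stronger Kir2.1 block with less thallium influx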
MrgX1 allo act = allosterically activates human MrgX1 receptor signaling. Q96LB2. B-score at 10 µM. MrgX1-HEK293, Fluo-4 calcium flux, FDSS; hits give high values. hit rate 0.63% among 310,000;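 active = plate-corrected calcium response at least 3 library SD above typical, normal starting fluorescence, not activating the receptor alone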;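 also: compound read alongside a low EC10 to EC30 dose of BAM8-22 agonist; peak minus trough fluorescence over baseline measured at the second addition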
Target sequence (Q96LB2 whole entry, looked up): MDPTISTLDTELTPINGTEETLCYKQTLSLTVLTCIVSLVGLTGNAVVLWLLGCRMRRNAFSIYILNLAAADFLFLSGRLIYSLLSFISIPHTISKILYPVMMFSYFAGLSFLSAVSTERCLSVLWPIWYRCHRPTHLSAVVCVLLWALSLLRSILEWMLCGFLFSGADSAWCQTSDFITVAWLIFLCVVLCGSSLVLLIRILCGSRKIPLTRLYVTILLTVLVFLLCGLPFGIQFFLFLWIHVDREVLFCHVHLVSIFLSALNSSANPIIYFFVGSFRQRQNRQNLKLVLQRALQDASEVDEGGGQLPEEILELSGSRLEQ
MrgX1 antag = human MrgX1 receptor antagonism, primary screen; Q96LB2; MRGX1-HEK293 calcium flux, Fluo-4, BAM8-22 antagonism; hits give low values; B-score at 10 µM; hit rate 1.3% among 310,000; AID 588676;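 active = calcium-response B-score plate-corrected more than 3 library SD below zero, starting fluorescence within 5 deviations, no agonist response on first addition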;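 also: peak minus trough fluorescence over baseline after final BAM8-22 challenge near maximal dose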
RGS4 inh = inhibitors of human RGS4. P49798. HEK293 M3R/RGS4 inducible, Fluo-4 calcium flux; hits give high values; triggered by carbachol at its EC20. B-score at 10 µM. hit rate 0.45% among 310,000. AID 463165;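 active = B-score, a plate-corrected calcium signal, over three deviations above library mean, with baseline fluorescence within five deviations of library mean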;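 also: RGS4 expression induced by doxycycline in cells with stable M3 receptor; B-score is computed from the integrated fluorescence ratio over baseline after carbachol; higher B-score means a larger calcium signal and so more RGS4 inhibition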
Target sequence (P49798 whole entry, looked up): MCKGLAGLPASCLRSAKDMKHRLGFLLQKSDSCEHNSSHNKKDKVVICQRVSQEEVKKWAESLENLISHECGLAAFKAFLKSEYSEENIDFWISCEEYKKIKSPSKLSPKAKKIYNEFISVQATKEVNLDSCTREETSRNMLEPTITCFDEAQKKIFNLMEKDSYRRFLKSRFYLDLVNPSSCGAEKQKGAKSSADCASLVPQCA
RGS4 act = potentiators or activators of RGS4 | HEK293 M3R/inducible RGS4, carbachol calcium flux Fluo4; hits give low values | B-score at 10 µM | hit rate 0.92% among 310,000 | AID 463111;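 active = B-score of the integrated calcium signal more than 4 SD below the library mean, with starting fluorescence not abnormally high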;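 also: negative B-score means reduced calcium response which marks RGS4 activation or potentiation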
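Test system: HEK293 cells with stable M3R and inducible RGS4; also added: carbachol at ECmax as muscarinic agonist stimulus; schedule: dye loading 30 min 37 °C, buffer rest 30 min RT; technique: kinetic calcium fluorescence imaging with Fluo4-AM dye, 2 µM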
MrgX1 agonist = human MrgX1 receptor agonism, primary screen. hit rate 0.44% among 310,000. Q96LB2. B-score at 10 µM. MrgX1-HEK293 cells, Fluo-4 calcium fluorescence, agonist mode; hits give high values;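 active = calcium response B-score plate-corrected fluorescence ratio at least 3 library SD, with starting fluorescence B-score inside 5 SD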
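Material: MrgX1-expressing HEK293 cells / Dosing: compound as first of three additions / Incubation: overnight seeding, then 1 h dark dye loading / Signal: Fluo-4 NW calcium fluorescence / Evaluation: B-scored fluorescence response ratio / Benchmarks: positive and negative control wells on each plate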
RGS4 act valid = confirmation of RGS4 activators; shares compounds with RGS4 act; HEK293 M3R/RGS4 inducible, carbachol calcium flux Fluo4; inhibition, % at 10 µM; hit rate 89% among 1,100;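 active = inhibition above 3 SD of the buffer control wells, cut at about 41% in these data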;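 also: signal is the integrated peak-minus-minimum Fluo4 fluorescence over baseline ratio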
RGS4 act ctr = RGS4 activator counter-screen hit in non-induced cells; shares compounds with RGS4 act; HEK293 M3R non-induced RGS4, Fluo4 calcium flux; after carbachol challenge at its EC90; inhibition, % at 10 µM; hit rate 82% among 1,100;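 active = inhibition exceeding 3 SD of buffer-only control wells, cut at about 26% in these data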;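 also: percent drop in integrated peak-minus-baseline over baseline Fluo4 ratio after carbachol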
Active calls of the source: *; i = inactive; . = not tested or not shown. Rows were chosen to be rich in hits. Some 4.1% of all compounds tested hit in one or more screens of this group.

SMILES	Kir21 inh	MrgX1 allo act	MrgX1 antag	RGS4 inh	RGS4 act	MrgX1 agonist	RGS4 act valid	RGS4 act ctr
COc1ccc(C2c3c(oc4ccccc4c3=O)C(=O)N2CCCN2CCOCC2)cc1 (stereo unspecified)	0.76	i	i	i	i	i	.	.
CNc1nc(-c2ccccc2)[n+](-c2ccc(C)cc2)s1	-3.8	i	i	i	-14*	i	97*	93*
C=CCSC1=C(C#N)C(c2ccccc2)CC(=O)N1 (stereo unspecified)	-1.9	i	i	i	i	i	.	.
CN(C)C(=O)CSc1nnc(-c2cc(-c3cccs3)nc3ccccc23)o1	-0.64	i	i	i	-8.3*	i	76*	45*
O=C1C(NS(=O)(=O)c2cccs2)=C(N2CCN(Cc3ccccc3)CC2)C(=O)c2ccccc21	-1.1	i	i	i	-8.1*	i	63*	0
O=S(=O)(NCCC1CC1(Cl)Cl)c1ccc(Cl)cc1 (stereo unspecified)	-1.9	i	i	i	i	i	.	.
CCC(C(=O)OCC(=O)Nc1c(C)nn(-c2ccccc2)c1C)c1ccccc1 (stereo unspecified)	0	i	i	i	i	i	.	.
COc1ccc(NC(=O)CN(C)C(=O)c2cc(-c3ccc(OC)cc3)nc3ccccc23)cc1	-1	i	i	i	-8.1*	i	54*	84*
CCNCCC(CCC(C)C)c1ccc2c(c1)OCO2 (stereo unspecified)	-1.2	i	i	i	i	i	.	.
O=C(Cn1nc(-c2ccccc2)c2ccccc2c1=O)Nc1ccc(F)cc1	0.03	i	i	i	i	i	.	.
CCc1nnc(NC(=O)c2sc3nc4cc(C)ccc4cc3c2N)s1	-1.1	i	i	i	-8.8*	i	72*	32*
CCN(CC)CCn1c(=N)n(CC(=O)c2ccc(Br)s2)c2ccccc21	-3.1	i	i	i	-7.8*	i	58*	84*
CCCCNC(=O)Nc1nc2ccc(CC)cc2s1	0.16	i	i	i	i	i	.	.
Cc1cccc2cc(CN(CCN3CCCC3)C(=O)NC3CCCCC3)c(=O)[nH]c12	-1.6	i	i	i	i	i	.	.
Cc1nc(NC(=S)NC(=O)COc2ccc(Cl)cc2)ccc1Br	-0.3	i	i	i	i	i	.	.
Cc1ccc(S(=O)(=O)n2c(N)nc3ccccc32)cc1	-0.65	i	i	i	-7.8*	i	92*	96*
O=C(N/N=C/C(Br)=C\c1ccccc1)c1n[nH]c2c1CCC2	-0.58	i	i	i	i	i	.	.
O=C(NC(=S)Nc1ccc2c(c1)OCCO2)c1ccccc1	0.85	i	i	i	i	i	.	.
CC(O)(C#CCN1CCCCCC1)c1ccccc1 (stereo unspecified)	-0.73	i	i	i	-9.8*	i	66*	84*
Clc1ccc(-c2nc(N3CCCCC3)nc3ccccc23)cc1	1.5	i	i	i	i	i	.	.
CCN(CC)CCNC(=O)c1ccc(NC(=O)c2cccc(S(=O)(=O)Nc3ccc(C)cc3)c2)cc1	0.37	i	i	i	-12*	i	92*	69*
COc1ccc(C(=O)NNC(=O)CSc2nnc(C(C)C)n2C)cc1	-1.3	i	i	i	i	i	.	.
CCN1CCCC1CNC(=O)C(=O)Nc1cccc(OC)c1 (stereo unspecified)	-1.6	i	i	i	i	i	.	.
N#Cc1ccccc1Sc1ccccc1C(=O)NCC(c1ccco1)N1CCCC1 (stereo unspecified)	-1.8	i	i	i	-7.9*	i	65*	29*
CCN(c1ccccc1)S(=O)(=O)c1ccc(OC)c(NC(=O)CCc2nc3ccccc3c(=O)[nH]2)c1	2.7	i	i	i	-7.9*	i	85*	56*
SMILES	Kir21 inh	MrgX1 allo act	MrgX1 antag	RGS4 inh	RGS4 act	MrgX1 agonist	RGS4 act valid	RGS4 act ctr
O=C(NCc1ccc2c(c1)OCO2)c1ccc2c(c1)N(Cc1c(F)cccc1Cl)C(=O)CS2	0.32	i	i	i	-7.7*	i	93*	60*
COc1ccc(Cn2c(C)cc3c(c2=O)C(c2cccs2)C(C#N)=C(N)O3)cc1OC (stereo unspecified)	1.3	i	i	i	i	i	.	.
Cc1ccc(C)c(-c2cc(C(=O)Nc3cccc(C(=O)O)c3)c3ccccc3n2)c1	-0.62	i	i	i	i	i	.	.
COC(=O)C1=C(C)N=C2SC(C#N)=C(N)N2C1c1cc(OC)c(OC)c(OC)c1 (stereo unspecified)	0.39	i	i	i	i	i	.	.
Cc1ccc(C(C(=O)NC2CCCC2)N(C(=O)c2csnn2)C2CCCC2)o1 (stereo unspecified)	-0.23	i	i	i	i	i	.	.
Fc1cccc(-c2cc3nc4c(c(NCc5ccco5)n3n2)CCCC4)c1	0.4	i	i	i	-8.1*	i	86*	45*
COC(=O)C(C)Sc1nc2c(cnn2-c2ccc(F)cc2)c(=O)[nH]1 (stereo unspecified)	1.5	i	i	i	i	i	.	.
NC(=O)N=Nc1c2[nH]c3ccccc3nc-2c2ccccc12	1	i	i	i	-8.6*	i	56*	0
CC(C)(C)c1ccc(OCc2nc(-c3ccccn3)no2)c(Br)c1	-0.41	i	i	i	i	i	.	.
CC(C)(C)CC(C)(C)NCC(O)COc1ccc2c(c1)CCC2 (stereo unspecified)	-1.5	i	i	i	-10*	i	92*	55*
Cc1cc(/C=C(/C#N)c2nc3ccccc3[nH]2)c(C)n1-c1cc(C(=O)O)cc(C(=O)O)c1	-3.1	.	.	i	-7.9*	.	52*	44*
CCOC(=O)CC(NCc1ccc(OC)c(OCC)c1)c1ccc(C)cc1 (stereo unspecified)	0.01	i	i	i	i	i	.	.
O=C1N=C(N2CCN(c3ccccc3)CC2)S/C1=C\c1cn[nH]c1-c1ccccc1	0.6	i	i	i	i	i	.	.
Cc1ccc(NC(=S)N2CCCCCC2)cc1	0.89	i	i	i	i	i	.	.
